In article PMC4910733 (Oncoimmunology, 2015):

Assays:
[1] = tested on: HL cell lines, isolated MSC; assay: Toxicity by mitochondrial potential; type: cell-based, human; details: for toxic effect (mitochondrial potential, JC-1): HL cell lines or isolated MSC, 2.5 up to 10 μM, 48, 72 and 96 h (not shown)
[2] = tested on: NK cell killing of HL cell lines (L428, L540, KMH2); type: cell-based, human; details: L428 and L540 treated 24 h at 10 μM, E:T 10:1
How it was run: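 NK cells purified to >96%, stimulated with 0.5 µg/mL PHA plus 10 ng/mL rIL-2, then cultured 15 d in RPMI1640 with 10% FCS and rIL-2; n = 6. Target HL cells were pre-exposed 24 h to medium, DMSO or test compound (10 µM). 4-h 51Cr release at E:T 10:1. Some effectors received anti-NKG2D mAb (5 µg/mL) or isotype control. Specific lysis = (experimental − spontaneous)/(maximum − spontaneous).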

Recombinant human ADAM10 = target: T1, Recombinant human ADAM10 (Homo sapiens, UniProt O14672); assay: In vitro enzymatic inhibition assay; type: biochemical; details: read-out: ADAM10 IC50; average of three determinations, SD <10%
T1 sequence (O14672 214-748): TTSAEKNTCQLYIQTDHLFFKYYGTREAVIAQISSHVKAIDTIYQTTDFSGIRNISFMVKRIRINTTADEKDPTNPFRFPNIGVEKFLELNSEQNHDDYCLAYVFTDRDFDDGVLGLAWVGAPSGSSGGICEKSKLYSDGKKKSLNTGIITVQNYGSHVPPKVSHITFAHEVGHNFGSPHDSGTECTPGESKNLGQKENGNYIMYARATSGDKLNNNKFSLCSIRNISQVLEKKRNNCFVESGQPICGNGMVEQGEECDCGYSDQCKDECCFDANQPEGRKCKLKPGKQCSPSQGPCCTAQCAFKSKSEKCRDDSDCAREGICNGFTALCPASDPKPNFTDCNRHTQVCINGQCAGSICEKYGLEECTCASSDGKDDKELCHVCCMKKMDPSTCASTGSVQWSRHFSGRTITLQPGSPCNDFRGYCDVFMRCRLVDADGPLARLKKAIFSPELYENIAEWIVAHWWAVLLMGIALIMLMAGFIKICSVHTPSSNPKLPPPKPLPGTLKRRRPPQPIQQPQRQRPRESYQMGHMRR

MMP-2 = target: T2, MMP-2 (Homo sapiens, UniProt P08253); assay: MMP inhibition assay; type: biochemical; details: read-out: MMP2 IC50; average of three determinations, SD <10%
T2 sequence (P08253 110-660): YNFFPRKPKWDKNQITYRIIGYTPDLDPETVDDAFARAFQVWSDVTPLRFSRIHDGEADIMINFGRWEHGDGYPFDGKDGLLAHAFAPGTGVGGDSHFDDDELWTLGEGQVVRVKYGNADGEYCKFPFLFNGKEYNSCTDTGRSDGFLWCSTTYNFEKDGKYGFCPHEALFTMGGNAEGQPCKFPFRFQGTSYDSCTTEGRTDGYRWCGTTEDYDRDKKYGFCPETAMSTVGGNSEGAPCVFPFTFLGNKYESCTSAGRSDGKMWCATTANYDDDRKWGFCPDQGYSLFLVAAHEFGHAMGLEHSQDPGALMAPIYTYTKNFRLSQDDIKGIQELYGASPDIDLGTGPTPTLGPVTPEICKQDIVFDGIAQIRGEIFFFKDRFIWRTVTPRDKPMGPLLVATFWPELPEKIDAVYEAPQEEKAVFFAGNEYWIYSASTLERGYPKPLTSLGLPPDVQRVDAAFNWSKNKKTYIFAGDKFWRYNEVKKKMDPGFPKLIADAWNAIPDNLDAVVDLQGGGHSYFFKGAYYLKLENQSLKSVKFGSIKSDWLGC
How it was run: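 Pro-MMP-2 was activated with APMA 2 mM, 1 h, 37°C. Enzyme (0.56 nM final) and test compound were incubated 3 h at 25°C in 50 mM Tris pH 7.5, 150 mM NaCl, 10 mM CaCl2, 0.05% Brij-35, 1% DMSO. Mca-Lys-Pro-Leu-Gly-Leu-Dap(Dnp)-Ala-Arg-NH2 at 2 µM final. Fluorescence (ex 325/em 400 nm) recorded every 15 s for 20 min, in duplicate. IC50 from vi/vo = 1/(1+[I]/IC50).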

MMP-9 = MMP-9 (Homo sapiens, UniProt P14780); assay: MMP inhibition assay; type: biochemical; details: read-out: MMP9 IC50; average of three determinations, SD <10%
Sequence of MMP-9 (P14780 107-707 limits assumed): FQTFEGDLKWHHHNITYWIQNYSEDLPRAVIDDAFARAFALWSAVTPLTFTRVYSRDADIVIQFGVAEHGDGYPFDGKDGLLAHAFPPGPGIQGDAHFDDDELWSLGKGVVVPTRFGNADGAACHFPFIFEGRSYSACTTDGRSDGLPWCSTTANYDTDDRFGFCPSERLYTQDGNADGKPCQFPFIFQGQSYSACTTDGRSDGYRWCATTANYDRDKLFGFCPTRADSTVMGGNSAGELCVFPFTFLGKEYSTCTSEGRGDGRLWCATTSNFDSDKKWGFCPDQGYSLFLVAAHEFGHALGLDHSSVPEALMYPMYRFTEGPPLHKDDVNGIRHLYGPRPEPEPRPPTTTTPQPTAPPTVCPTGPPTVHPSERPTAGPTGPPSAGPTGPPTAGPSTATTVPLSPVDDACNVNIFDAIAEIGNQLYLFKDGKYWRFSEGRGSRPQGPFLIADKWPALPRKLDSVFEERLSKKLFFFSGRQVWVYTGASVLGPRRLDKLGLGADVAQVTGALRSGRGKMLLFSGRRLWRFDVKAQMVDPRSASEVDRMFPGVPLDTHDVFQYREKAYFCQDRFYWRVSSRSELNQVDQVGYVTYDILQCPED
How it was run: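 APMA-activated MMP-9 (1 mM, 1 h, 37°C), 1.3 nM final, was preincubated with test compound 3 h at 25°C in 50 mM Tris pH 7.5, 150 mM NaCl, 10 mM CaCl2, 0.05% Brij-35, 1% DMSO. Fluorogenic substrate Mca-Lys-Pro-Leu-Gly-Leu-Dap(Dnp)-Ala-Arg-NH2 at 2 µM final. Cleavage monitored (ex 325/em 400 nm) every 15 s for 20 min, in duplicate. IC50 via vi/vo = 1/(1+[I]/IC50).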

[3] = target: Recombinant human MMP-14 catalytic domain (Homo sapiens, UniProt P50281); assay: MMP inhibition assay; type: biochemical; details: read-out: MMP14 IC50; average of three determinations, SD <10%
How it was run: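 Recombinant human MMP-14 catalytic domain (1.0 nM final) was preincubated 3 h at 25°C with test compound in 50 mM Tris pH 7.5, 150 mM NaCl, 10 mM CaCl2, 0.05% Brij-35, 1% DMSO. Substrate Mca-Lys-Pro-Leu-Gly-Leu-Dap(Dnp)-Ala-Arg-NH2 at 2 µM final. Fluorescence (ex 325/em 400 nm) read every 15 s for 20 min, in duplicate. IC50 from vi/vo = 1/(1+[I]/IC50).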

Row | IC50 (Recombinant human ADAM10) [µM] | IC50 (MMP-2) [µM] | IC50 (MMP-9) [µM] | IC50 [3] [µM] | SMILES | toxicity (JC1 staining) ([1]; HL cell lines, 100 μM as pervanadate, 40 min at 37°C (not shown)) | increase of NK cell killing [2] | toxic effect (mitochondrial potential, JC-1) [1]
1 | – | – | – | – | [Na+].[Na+].[Na+].[O]=[V]([O-])([O-])[O-] [Na3VO4, sodium orthovanadate] | not toxic | – | –
2 | – | – | – | – | CNC(=O)[C@@H](NC(=O)[C@H](CCCc1ccccc1)[C@H](C)N(O)C=O)C(C)(C)C [GI254023X] | – | 2–3 fold | did not exert any toxic effect
3 | 0.15 | 0.24 | 1.63 | 19.5 | NC(=O)NCCC[C@@H](NS(=O)(=O)c1ccc(OCc2cc(Br)cc(Br)c2)cc1)C(=O)NO [JG26] | – | 2–3 fold | did not exert any toxic effect
